Assay results taken from ChEMBL document CHEMBL1151763, “Identification of diarylsulfone sulfonamides as secreted frizzled related protein-1 (sFRP-1) inhibitors” (J Med Chem, 2008).
pEC50, pKd: −log10 of the molar value. In brackets after ≈: the same amount, converted by molar mass. Activity calls are given as the source filed them. No cut-off for these calls is given here.

What was measured:
CYP2D6 = CYP2D6 (Homo sapiens, UniProt P10635); test: Inhibition of CYP2D6 at 3 uM; assay type: ADME
[1] = molecular target: T1, Secreted frizzled-related protein 1 (Homo sapiens, UniProt Q8N474); test: Inhibition of human sFRP1 expressed in human U2OS assessed as luciferase activity by TCF-luciferase reporter gene assay
T1 sequence (Q8N474 whole entry): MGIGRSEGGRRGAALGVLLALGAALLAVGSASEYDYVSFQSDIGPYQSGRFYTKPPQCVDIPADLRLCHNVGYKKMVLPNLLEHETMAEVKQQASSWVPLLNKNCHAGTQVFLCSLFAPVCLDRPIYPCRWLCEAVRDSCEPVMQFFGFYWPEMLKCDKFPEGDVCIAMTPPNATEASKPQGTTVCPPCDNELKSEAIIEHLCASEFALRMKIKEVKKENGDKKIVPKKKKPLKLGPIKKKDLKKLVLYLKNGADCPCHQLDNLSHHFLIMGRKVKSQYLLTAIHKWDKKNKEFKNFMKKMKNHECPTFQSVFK
In short: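 Cell-based functional assay in U2OS human osteosarcoma cells transfected with human sFRP-1, Wnt-3 and a TCF-luciferase reporter gene measuring canonical Wnt pathway activation; EC50 derived from luciferase signal.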

[2] = Metabolic stability in rat microsomes assessed as half life; assay type: ADME, Microsome
[3] = molecular target: T2, Secreted frizzled-related protein 1 (Homo sapiens) (UniProt Q8N474); test: Inhibition of human sFRP1 expressed in human U2OS assessed as fold induction in luciferase activity at 15 uM by TCF-luciferase reporter gene assay relative to control
T2 sequence (whole entry): T1 sequence (Q8N474 whole entry)
In short: (§1)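 U2OS human osteosarcoma cells transfected with human sFRP-1, Wnt-3 and a TCF-luciferase reporter (canonical Wnt read-out). Inhibitor tested at 15 µM or 30 µM. Luciferase signal without inhibitor set at 1; fold induction measured in quadruplicate.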

[4] = Aqueous solubility at pH 7.4; assay type: physicochemical; details: buffer
CYP2C9 = CYP2C9 (Homo sapiens, UniProt P11712); test: Inhibition of CYP2C9 at 3 uM; assay type: ADME
CYP3A4 = CYP3A4 (Homo sapiens, UniProt P08684); test: Inhibition of CYP3A4 at 3 uM; assay type: ADME
[5] = molecular target: T1, Secreted frizzled-related protein 1; test: Binding affinity to human sFRP1 by fluorescence spectroscopy
In short: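 Binding constant (K_D) taken from changes in intrinsic tryptophan fluorescence of sFRP-1 on inhibitor binding; excitation 295 nm, emission 340 nm. Stoichiometry of binding also determined.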

[6] = Metabolic stability in human microsomes assessed as half life; assay type: ADME, Microsome
[7] = molecular target: T2, Secreted frizzled-related protein 1 (Homo sapiens); test: Inhibition of human sFRP1 expressed in human U2OS assessed as fold induction in luciferase activity at 30 uM by TCF-luciferase reporter gene assay relative to control; in short: as §1
Mus musculus = species on record: Mus musculus; test: Increase in bone formation in mouse calvaria assessed as number of osteoblast on bone surface at 5 uM after 7 days relative to control; assay type: functional
[8] = Increase in bone formation in mouse calvaria assessed as increase in bone area at 5 uM after 7 days relative to control; assay type: functional

Chain of CYP2C9 (P11712 whole entry): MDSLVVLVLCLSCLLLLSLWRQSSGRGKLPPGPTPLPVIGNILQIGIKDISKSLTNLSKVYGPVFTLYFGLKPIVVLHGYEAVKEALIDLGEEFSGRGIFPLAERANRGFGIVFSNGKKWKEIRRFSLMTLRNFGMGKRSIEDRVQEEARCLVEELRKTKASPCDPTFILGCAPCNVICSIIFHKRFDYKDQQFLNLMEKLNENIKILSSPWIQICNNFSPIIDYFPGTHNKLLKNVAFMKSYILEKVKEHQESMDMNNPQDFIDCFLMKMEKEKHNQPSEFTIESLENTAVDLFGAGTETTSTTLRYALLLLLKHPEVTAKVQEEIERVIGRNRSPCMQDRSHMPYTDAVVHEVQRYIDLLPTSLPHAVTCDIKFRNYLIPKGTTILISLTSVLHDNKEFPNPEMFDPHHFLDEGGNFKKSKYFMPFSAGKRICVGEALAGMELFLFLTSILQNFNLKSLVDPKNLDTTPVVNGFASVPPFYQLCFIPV
Chain of CYP3A4 (P08684 whole entry): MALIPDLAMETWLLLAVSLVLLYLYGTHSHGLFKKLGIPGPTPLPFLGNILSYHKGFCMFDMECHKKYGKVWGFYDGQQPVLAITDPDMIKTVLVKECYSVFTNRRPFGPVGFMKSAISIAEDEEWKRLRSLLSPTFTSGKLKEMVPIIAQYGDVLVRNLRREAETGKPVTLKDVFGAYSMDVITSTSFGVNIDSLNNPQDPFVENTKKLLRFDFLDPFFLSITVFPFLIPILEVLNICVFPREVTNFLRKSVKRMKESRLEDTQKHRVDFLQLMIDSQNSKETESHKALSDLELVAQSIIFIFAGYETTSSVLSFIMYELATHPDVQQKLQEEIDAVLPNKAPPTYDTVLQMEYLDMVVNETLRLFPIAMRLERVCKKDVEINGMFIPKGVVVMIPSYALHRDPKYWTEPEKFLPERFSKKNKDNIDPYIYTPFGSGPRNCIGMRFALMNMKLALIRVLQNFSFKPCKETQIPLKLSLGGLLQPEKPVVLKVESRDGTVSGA
Chain of CYP2D6 (P10635 whole entry): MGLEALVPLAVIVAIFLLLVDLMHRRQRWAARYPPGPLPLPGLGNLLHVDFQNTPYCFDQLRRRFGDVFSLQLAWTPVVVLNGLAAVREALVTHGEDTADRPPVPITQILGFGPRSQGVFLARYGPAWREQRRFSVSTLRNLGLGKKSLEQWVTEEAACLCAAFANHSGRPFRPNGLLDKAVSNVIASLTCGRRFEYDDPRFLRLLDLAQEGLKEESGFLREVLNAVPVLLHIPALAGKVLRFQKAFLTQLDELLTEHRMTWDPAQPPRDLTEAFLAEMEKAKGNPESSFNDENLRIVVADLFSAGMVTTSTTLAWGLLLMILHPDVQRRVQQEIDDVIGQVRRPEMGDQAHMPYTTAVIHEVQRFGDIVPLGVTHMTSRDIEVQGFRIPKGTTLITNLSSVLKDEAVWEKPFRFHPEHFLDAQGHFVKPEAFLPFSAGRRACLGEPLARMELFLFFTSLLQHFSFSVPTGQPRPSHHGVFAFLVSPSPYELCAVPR

SMILES | inhibition at 3 µM (CYP2D6) [%] | pEC50 [1] | half-life [2] [min] | fold change (FC) [3] | solubility [4] [µg/mL] | inhibition at 3 µM (CYP2C9) [%] | inhibition at 3 µM (CYP3A4) [%] | also measured
CCc1ccc(S(=O)(=O)c2ccccc2)cc1S(=O)(=O)NCCCN1CCCC1 | 25 | 5.05 | 16 | 4.2 | > 100 | 25 | 78 | –
COc1ccc(S(=O)(=O)c2ccccc2)cc1S(=O)(=O)NCCc1ccccc1 | – | – | – | 1.5 | – | – | – | –
Cc1ccc(S(=O)(=O)c2ccccc2)cc1S(=O)(=O)NCCc1ccccc1 | 12 | 5.41 | 5 | 2.5 | 1 (≈ 2.41 µM) | 41 | 70 | pKd [5]: 6.46
Cc1ccc(S(=O)(=O)c2ccccc2)cc1S(=O)(=O)N(C)CCc1ccccc1 | – | – | – | < 1 | – | – | – | –
O=S(=O)(NCCc1ccccc1)c1cccc(S(=O)(=O)c2ccccc2)c1 | – | – | – | < 1 | – | – | – | –
CCc1ccc(S(=O)(=O)c2ccccc2)cc1S(=O)(=O)NCCCN(C)C | 9 | 5.90 | 12 | 3.3 | 26 (≈ 63.3 µM) | 14 | 43 | half-life [6]: 26.7 min
Cc1ccc(S(=O)(=O)c2ccccc2)cc1S(=O)(=O)NCc1ccccc1 | – | – | – | – | – | – | – | fold change (FC) [7]: < 1
Cc1ccc(S(=O)(=O)c2ccccc2)cc1S(=O)(=O)NCCCc1ccccc1 | – | – | – | 1.3 | – | – | – | –
Cc1ccc(S(=O)(=O)c2ccc(C)c(S(=O)(=O)NCCc3ccccc3)c2)cc1 | – | – | – | 2.2 | – | – | – | –
CCc1ccc(S(=O)(=O)c2ccccc2)cc1S(=O)(=O)NCCc1ccccc1 | – | – | – | 3.3 | – | – | – | –
CCc1ccc(S(=O)(=O)c2ccccc2)cc1S(=O)(=O)NCCc1ccc(OC)c(OC)c1 | 11 | 5.16 | 1 | 3 | 1 (≈ 2.04 µM) | 84 | 96 | Activity (Mus musculus): Active; Activity [8]: 50%
Cc1ccc(S(=O)(=O)c2ccc(F)cc2)cc1S(=O)(=O)NCCc1ccccc1 | – | – | – | 2.7 | – | – | – | –
Cc1ccc(S(=O)(=O)c2ccc(Cl)cc2)cc1S(=O)(=O)Nc1ccccc1 | – | – | – | – | – | – | – | fold change (FC) [7]: 1
